Source: ChEMBL document CHEMBL1125351, “Isobenzofurans as conformationally constrained miconazole analogues with improved antifungal potency” (1992)
In brackets after ≈: the same amount, converted by molar mass.

Tested on: Candida tropicalis
Test: Minimum inhibitory concentration against Candida tropicalis using eagles minimum essential medium (EMEM)
Assay type: functional
Conditions: not given
Summary of the method: (§1)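 Candida MICs in Eagle's minimum essential medium, pH 7.0. Compounds in DMSO or ethanol were serially diluted in medium, inoculated and incubated at 37 °C under CO₂. […] The summary value is the geometric mean of the MICs across strains.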

SMILES | MIC [µg/mL]
Clc1ccc(C2(Cn3ccnc3)OCc3ccc(Cl)cc32)c(Cl)c1 (stereo unspecified) | 1 (≈ 2.63 µM)
c1ccc(C2(Cn3ccnc3)SCc3ccccc32)cc1 (stereo unspecified) | 0.125 (≈ 0.427 µM)
Clc1ccc(COC(Cn2ccnc2)c2ccc(Cl)cc2Cl)c(Cl)c1 (stereo unspecified) [MICONAZOLE] | 0.125 (≈ 0.3 µM)

Tested on: Candida albicans
Test: Minimum inhibitory concentration against Candida albicans at a pH of 5.7 using SDB medium
Assay type: functional
Conditions: not given
Summary of the method: (§2)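 Broth dilution in Sabouraud dextrose broth, pH 5.7. Compounds dissolved in DMSO or ethanol, serially diluted in medium, inoculated and incubated at 27 °C. Wells read visually at 48 h. MIC is the lowest concentration giving complete growth inhibition.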

SMILES | MIC [µg/mL]
Clc1ccc(C2(Cn3ccnc3)OCc3ccc(Cl)cc32)c(Cl)c1 (stereo unspecified) | 64 (≈ 169 µM)
c1ccc(C2(Cn3ccnc3)SCc3ccccc32)cc1 (stereo unspecified) | 64 (≈ 219 µM)
Clc1ccc(COC(Cn2ccnc2)c2ccc(Cl)cc2Cl)c(Cl)c1 (stereo unspecified) [MICONAZOLE] | 8 (≈ 19.2 µM)

Tested on: Trichophyton benhamiae
Test: Minimum inhibitory concentration against Trichophyton mentagrophytes at a pH of 5.7 using SDB medium
Assay type: functional, Arthroderma benhamiae
Conditions: not given
Summary of the method: (§3)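 Dermatophyte isolates tested by serial broth dilution in SDB, pH 5.7. Compound stocks in DMSO or ethanol, incubated at 27 °C, and growth read visually at 72 h. MIC is the lowest concentration with no visible growth. The summary value is the geometric mean of the MICs across the organisms.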

SMILES | MIC [µg/mL]
Clc1ccc(C2(Cn3ccnc3)OCc3ccc(Cl)cc32)c(Cl)c1 (stereo unspecified) | 0.5 (≈ 1.32 µM)
c1ccc(C2(Cn3ccnc3)SCc3ccccc32)cc1 (stereo unspecified) | 2 (≈ 6.84 µM)
Clc1ccc(COC(Cn2ccnc2)c2ccc(Cl)cc2Cl)c(Cl)c1 (stereo unspecified) [MICONAZOLE] | < 0.031

Tested on: Candida albicans
Test: Minimum inhibitory concentration against Candida stellatoidea at a pH of 5.7 using SDB medium
Assay type: functional
Conditions: not given
Summary of the method: as §2

SMILES | MIC [µg/mL]
Clc1ccc(C2(Cn3ccnc3)OCc3ccc(Cl)cc32)c(Cl)c1 (stereo unspecified) | 64 (≈ 169 µM)
c1ccc(C2(Cn3ccnc3)SCc3ccccc32)cc1 (stereo unspecified) | 64 (≈ 219 µM)
Clc1ccc(COC(Cn2ccnc2)c2ccc(Cl)cc2Cl)c(Cl)c1 (stereo unspecified) [MICONAZOLE] | 8 (≈ 19.2 µM)

Tested on: Cricetinae gen. sp.
Test: Inhibition of Vaginal Candida (C-43 strain) infection in Hamsters, estimated as Percent Area under curve at 0.25 % concentration after 8 days of administration
Assay type: functional, Cricetulus griseus
Conditions: not given

SMILES | Inhibition [%]
Clc1ccc(COC(Cn2ccnc2)c2ccc(Cl)cc2Cl)c(Cl)c1 (stereo unspecified) [MICONAZOLE] | 69

Tested on: Cavia porcellus
Test: In vivo inhibition of topical Trichophyton infection in Guinea Pig during drug administration
Assay type: functional
Conditions: not given
Summary of the method: (§4)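 Guinea pigs (5 per compound) infected with T. mentagrophytes D24 by swabbing a homogenate onto shaven, abraded skin. From day 4 post-infection, 0.25% (w/v) compound in EtOH–PEG 400–glycerol (10:45:45) was rubbed in topically twice daily for 10 days. Hair samples were cultured on SDA at 27 °C for up to 16 days. Read-outs were the % negative cultures and the day each animal became culture-negative.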

SMILES | Culture negative [%]
Clc1ccc(COC(Cn2ccnc2)c2ccc(Cl)cc2Cl)c(Cl)c1 (stereo unspecified) [MICONAZOLE] | 20

Tested on: Microsporum canis
Test: Minimum inhibitory concentration against Microsporum canis at a pH of 5.7 using SDB medium
Assay type: functional
Conditions: not given
Summary of the method: as §3

SMILES | MIC [µg/mL]
Clc1ccc(C2(Cn3ccnc3)OCc3ccc(Cl)cc32)c(Cl)c1 (stereo unspecified) | 0.5 (≈ 1.32 µM)
c1ccc(C2(Cn3ccnc3)SCc3ccccc32)cc1 (stereo unspecified) | 4 (≈ 13.7 µM)
Clc1ccc(COC(Cn2ccnc2)c2ccc(Cl)cc2Cl)c(Cl)c1 (stereo unspecified) [MICONAZOLE] | < 0.031

Tested on: Nannizzia gypsea
Test: Minimum inhibitory concentration against Microsporum gypseum at a pH of 5.7 using SDB medium
Assay type: functional
Conditions: not given
Summary of the method: as §3

SMILES | MIC [µg/mL]
c1ccc(C2(Cn3ccnc3)SCc3ccccc32)cc1 (stereo unspecified) | 16 (≈ 54.7 µM)
Clc1ccc(COC(Cn2ccnc2)c2ccc(Cl)cc2Cl)c(Cl)c1 (stereo unspecified) [MICONAZOLE] | 1 (≈ 2.4 µM)

Tested on: Arthrodermataceae
Test: (§5) Compound is evaluated for geometric mean of MIC values of dermatophytes
Assay type: functional
Design: unit not given beside the values
Conditions: not given
Summary of the method: as §3

SMILES | Geometric mean
Clc1ccc(C2(Cn3ccnc3)OCc3ccc(Cl)cc32)c(Cl)c1 (stereo unspecified) | 1.3
Clc1ccc(COC(Cn2ccnc2)c2ccc(Cl)cc2Cl)c(Cl)c1 (stereo unspecified) [MICONAZOLE] | <0.03

Tested on: not listed separately
Test: Geometric mean for the above three species of Candida, tested in EMEM medium
Assay type: functional
Conditions: not given
Summary of the method: as §1

SMILES | Geometric mean
Clc1ccc(C2(Cn3ccnc3)OCc3ccc(Cl)cc32)c(Cl)c1 (stereo unspecified) | < 0.031
c1ccc(C2(Cn3ccnc3)SCc3ccccc32)cc1 (stereo unspecified) | 0.19
Clc1ccc(COC(Cn2ccnc2)c2ccc(Cl)cc2Cl)c(Cl)c1 (stereo unspecified) [MICONAZOLE] | 0.18

Tested on: Candida
Test: Compound is evaluated for geometric mean of MIC values of Candida species
Assay type: functional
Design: unit not given beside the values
Conditions: not given

SMILES | Geometric mean
Clc1ccc(C2(Cn3ccnc3)OCc3ccc(Cl)cc32)c(Cl)c1 (stereo unspecified) | <15
c1ccc(C2(Cn3ccnc3)SCc3ccccc32)cc1 (stereo unspecified) | 53
Clc1ccc(COC(Cn2ccnc2)c2ccc(Cl)cc2Cl)c(Cl)c1 (stereo unspecified) [MICONAZOLE] | <1.8

Tested on: Cricetinae gen. sp.
Test: Inhibition of Vaginal Candida (C-60 strain) infection in Hamsters, estimated as Percent Area under curve at 0.05 % concentration after 4 days of administration
Assay type: functional, Cricetulus griseus
Conditions: not given
Summary of the method: (§6)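 Hamster vaginal C. albicans infection (strains C43 or C60; 10 animals per compound). From day 5 post-infection, a cotton pellet holding 0.15 mL of 0.05% or 0.01% (w/w) compound in EtOH–PEG 400–glycerol (10:45:45) was inserted once daily for 4 or 8 days. Vaginal swabs were filtered and the filters cultured on SDA at 37 °C for 48 h. Read-out was the area under the % negative cultures versus time curve.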

SMILES | Inhibition [%]
Clc1ccc(C2(Cn3ccnc3)OCc3ccc(Cl)cc32)c(Cl)c1 (stereo unspecified) | 64

Tested on: Epidermophyton floccosum
Test: Minimum inhibitory concentration against Epidermophyton floccosum at a pH of 5.7 using SDB medium
Assay type: functional
Conditions: not given
Summary of the method: as §3

SMILES | MIC [µg/mL]
c1ccc(C2(Cn3ccnc3)SCc3ccccc32)cc1 (stereo unspecified) | 0.063 (≈ 0.215 µM)
Clc1ccc(COC(Cn2ccnc2)c2ccc(Cl)cc2Cl)c(Cl)c1 (stereo unspecified) [MICONAZOLE] | < 0.031

Tested on: Candida parapsilosis
Test: Minimum inhibitory concentration against Candida parapsilosis at a pH of 5.7 using SDB medium
Assay type: functional
Conditions: Lodderomyces parapsilosis
Summary of the method: as §2

SMILES | MIC [µg/mL]
Clc1ccc(C2(Cn3ccnc3)OCc3ccc(Cl)cc32)c(Cl)c1 (stereo unspecified) | < 0.031
c1ccc(C2(Cn3ccnc3)SCc3ccccc32)cc1 (stereo unspecified) | 16 (≈ 54.7 µM)
Clc1ccc(COC(Cn2ccnc2)c2ccc(Cl)cc2Cl)c(Cl)c1 (stereo unspecified) [MICONAZOLE] | < 0.031

Tested on: Cricetinae gen. sp.
Test: Inhibition of Vaginal Candida (C-60 strain) infection in Hamsters, estimated as Percent Area under curve at 0.25 % concentration after 4 days of administration
Assay type: functional, Cricetulus griseus
Conditions: not given

SMILES | Inhibition [%]
Clc1ccc(COC(Cn2ccnc2)c2ccc(Cl)cc2Cl)c(Cl)c1 (stereo unspecified) [MICONAZOLE] | 63

Tested on: Cricetinae gen. sp.
Test: Inhibition of Vaginal Candida (C-60 strain) infection in Hamsters, estimated as Percent Area under curve at 0.25 % concentration after 8 days of administration
Assay type: functional, Cricetulus griseus
Conditions: not given

SMILES | Inhibition [%]
Clc1ccc(COC(Cn2ccnc2)c2ccc(Cl)cc2Cl)c(Cl)c1 (stereo unspecified) [MICONAZOLE] | 63

Tested on: Candida albicans
Test: Minimum inhibitory concentration against Candida stellatoidea using eagles minimum essential medium (EMEM)
Assay type: functional
Conditions: not given
Summary of the method: as §1

SMILES | MIC [µg/mL]
Clc1ccc(C2(Cn3ccnc3)OCc3ccc(Cl)cc32)c(Cl)c1 (stereo unspecified) | < 0.031
c1ccc(C2(Cn3ccnc3)SCc3ccccc32)cc1 (stereo unspecified) | 0.25 (≈ 0.855 µM)
Clc1ccc(COC(Cn2ccnc2)c2ccc(Cl)cc2Cl)c(Cl)c1 (stereo unspecified) [MICONAZOLE] | 0.125 (≈ 0.3 µM)

Tested on: Candida albicans
Test: Minimum inhibitory concentration against Candida albicans using eagles minimum essential medium (EMEM)
Assay type: functional
Conditions: not given
Summary of the method: as §1

SMILES | MIC [µg/mL]
Clc1ccc(C2(Cn3ccnc3)OCc3ccc(Cl)cc32)c(Cl)c1 (stereo unspecified) | < 0.031
c1ccc(C2(Cn3ccnc3)SCc3ccccc32)cc1 (stereo unspecified) | 0.25 (≈ 0.855 µM)
Clc1ccc(COC(Cn2ccnc2)c2ccc(Cl)cc2Cl)c(Cl)c1 (stereo unspecified) [MICONAZOLE] | 0.25 (≈ 0.601 µM)

Tested on: Cavia porcellus
Test: In vivo inhibition of topical Trichophyton infection in Guinea Pig after drug administration
Assay type: functional
Conditions: not given
Summary of the method: as §4

SMILES | Culture negative [%]
Clc1ccc(COC(Cn2ccnc2)c2ccc(Cl)cc2Cl)c(Cl)c1 (stereo unspecified) [MICONAZOLE] | 60

Tested on: Cricetinae gen. sp.
Test: Inhibition of Vaginal Candida (C-60 strain) infection in Hamsters, estimated as Percent Area under curve at 0.01 % concentration after 4 days of administration
Assay type: functional, Cricetulus griseus
Conditions: not given
Summary of the method: as §6

SMILES | Inhibition [%]
Clc1ccc(C2(Cn3ccnc3)OCc3ccc(Cl)cc32)c(Cl)c1 (stereo unspecified) | 26
Clc1ccc(COC(Cn2ccnc2)c2ccc(Cl)cc2Cl)c(Cl)c1 (stereo unspecified) [MICONAZOLE] | 33

Tested on: Candida tropicalis
Test: Minimum inhibitory concentration against Candida tropicalis at a pH of 5.7 using SDB medium
Assay type: functional
Conditions: not given
Summary of the method: as §2

SMILES | MIC [µg/mL]
Clc1ccc(C2(Cn3ccnc3)OCc3ccc(Cl)cc32)c(Cl)c1 (stereo unspecified) | 8 (≈ 21.1 µM)
c1ccc(C2(Cn3ccnc3)SCc3ccccc32)cc1 (stereo unspecified) | 64 (≈ 219 µM)
Clc1ccc(COC(Cn2ccnc2)c2ccc(Cl)cc2Cl)c(Cl)c1 (stereo unspecified) [MICONAZOLE] | 4 (≈ 9.61 µM)

Tested on: Arthrodermataceae
Test: as §5
Assay type: functional
Conditions: not given
Summary of the method: as §3

SMILES | Geometric mean
c1ccc(C2(Cn3ccnc3)SCc3ccccc32)cc1 (stereo unspecified) | 1.7

Tested on: Trichophyton rubrum
Test: Minimum inhibitory concentration against Trichophyton rubrum at a pH of 5.7 using SDB medium
Assay type: functional
Conditions: not given
Summary of the method: as §3

SMILES | MIC [µg/mL]
Clc1ccc(C2(Cn3ccnc3)OCc3ccc(Cl)cc32)c(Cl)c1 (stereo unspecified) | 8 (≈ 21.1 µM)
c1ccc(C2(Cn3ccnc3)SCc3ccccc32)cc1 (stereo unspecified) | 2 (≈ 6.84 µM)
Clc1ccc(COC(Cn2ccnc2)c2ccc(Cl)cc2Cl)c(Cl)c1 (stereo unspecified) [MICONAZOLE] | < 0.031
